# From ChEMBL document CHEMBL3526151, “Reversible disulfide formation of the glutamate carboxypeptidase II inhibitor E2072 results in prolonged systemic exposures in vivo” (Drug Metab Dispos, 2012)
# Legend:
# [1] = Apparent volume of distribution in Sprague-Dawley rat at 1 mg/kg, po administered via gavage measured under fasted conditions by LC-MS/MS analysis; type: ADME, organism-based; set-up: dose 1 mg/kg, route oral; conditions: in vivo
# Summary of the method: (§1)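 Fasted male Sprague-Dawley rats (280–330 g) received 0.1, 1, 10 or 30 mg/kg by oral gavage in 50 mM HEPES buffered saline, pH 7.4. Blood drawn at 0.25–24 h into heparin/NEM tubes; plasma analyzed by LC-MS/MS. Cmax taken as observed. AUC by linear trapezoidal rule with extrapolation by λz. Cl/F and Vd/F reported. Mean ± S.D., n = 4–9.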
# Cynomolgus monkey [2] = assay: Clearance in cynomolgus monkey at 5 mg/kg, iv administered as bolus injection by LC-MS/MS analysis; type: ADME, organism-based, Macaca fascicularis; set-up: dose 5 mg/kg, route intravenous; conditions: in vivo
# Summary of the method: (§2)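 Cynomolgus monkeys (n = 3) given a 5 mg/kg intravenous bolus via cephalic or saphenous vein. Dosing solution in 50 mM HEPES, TCEP-treated. Arterial cannula blood collected up to 9 days into heparin/NEM tubes. Plasma assayed by LC-MS/MS. Noncompartmental analysis.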
# [3] = Clearance in Sprague-Dawley rat at 1 mg/kg, iv administered as bolus injection measured under fasted conditions by LC-MS/MS analysis; type: ADME, organism-based; set-up: dose 1 mg/kg, route intravenous; conditions: in vivo
# Summary of the method: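 Male Sprague-Dawley rats (280–330 g), jugular vein cannulated, fasted overnight until 4 h post-dose. Single tail-vein bolus of 0.1, 1, 10 or 30 mg/kg in 50 mM HEPES buffered saline, pH 7.4. Blood drawn 0–24 h into heparin tubes containing NEM. Plasma quantified by LC-MS/MS after NEM derivatization. Noncompartmental analysis: AUClast by linear trapezoidal rule, Cl = dose/AUC0-∞. Mean ± S.D., n = 4–9.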
# [4] = Tmax in Sprague-Dawley rat at 10 mg/kg, iv by LC-MS/MS analysis; type: ADME, organism-based; set-up: dose 10 mg/kg, route intravenous; conditions: in vivo
# [5] = Half life in Sprague-Dawley rat at 1 mg/kg, iv administered as bolus injection measured under fasted conditions by LC-MS/MS analysis; type: ADME, organism-based; set-up: dose 1 mg/kg, route intravenous; conditions: in vivo
# [6] = Volume of distribution in Sprague-Dawley rat at 0.1 mg/kg, iv administered as bolus injection measured under fasted conditions by LC-MS/MS analysis; type: ADME, organism-based; set-up: dose 0.1 mg/kg, route intravenous; conditions: in vivo
# Summary of the method: (§3)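 Jugular-cannulated male Sprague-Dawley rats, 280–330 g, fasted overnight to 4 h post-dose. Single dose in 50 mM HEPES-buffered saline pH 7.4, by oral gavage or as tail-vein i.v. bolus. Blood into heparin/NEM tubes at 0–24 h. Plasma measured by LC-MS/MS; noncompartmental analysis; Tmax observed; Vd = dose/(AUCinf·λz).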
# Cynomolgus monkey [7] = assay: AUC(0 to infinity) in cynomolgus monkey at 5 mg/kg, iv administered as bolus injection by LC-MS/MS analysis; type: ADME, organism-based, Macaca fascicularis, Plasma; set-up: time infinity, dose 5 mg/kg, route intravenous; conditions: in vivo; summary of the method: as §2
# [8] = Oral bioavailability in Sprague-Dawley rat at 30 mg/kg administered via gavage measured under fasted conditions by LC-MS/MS analysis; type: ADME, organism-based; conditions: in vivo
# [9] = Half life in Sprague-Dawley rat at 30 mg/kg, po administered via gavage measured under fasted conditions by LC-MS/MS analysis; type: ADME, organism-based; set-up: dose 30 mg/kg, route oral; conditions: in vivo
# [10] = Cmax in Sprague-Dawley rat brain at 10 mg/kg/day, po administered for 5 days measured per gm of tissue by LC-MS/MS analysis; type: ADME, organism-based; set-up: dose 10 mg/kg/day, route oral
# Summary of the method: (§4)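 Male Sprague-Dawley rats were dosed orally with 10 mg/kg/day, either once or daily for 5 days; n = 4 per group. Blood was taken by cardiac puncture and liver, kidney, brain and sciatic nerve were collected at 0–8 h post-dose. Tissues were homogenized in PBS containing NEM at equal volume per gram. NEM-derivatized analyte was extracted with methanol and quantified by LC-MS/MS (1–5000 ng/ml). Cmax is the observed value.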
# Rattus norvegicus [11] = assay: AUC(0 to infinity) in Sprague-Dawley rat at 0.1 mg/kg, po administered via gavage measured under fasted conditions by LC-MS/MS analysis; type: ADME, organism-based, Plasma; set-up: time infinity, dose 0.1 mg/kg, route oral; conditions: in vivo; summary of the method: as §1
# [12] = Half life in Sprague-Dawley rat at 0.1 mg/kg, po administered via gavage measured under fasted conditions by LC-MS/MS analysis; type: ADME, organism-based; set-up: dose 0.1 mg/kg, route oral; conditions: in vivo
# Cynomolgus monkey [13] = assay: Apparent oral clearance in cynomolgus monkey at 5 mg/kg, po by LC-MS/MS analysis; type: ADME, organism-based, Macaca fascicularis; set-up: dose 5 mg/kg, route oral; conditions: in vivo
# Summary of the method: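 Cynomolgus monkeys (n = 3) dosed orally at a nominal 5 mg/kg in TCEP-treated 50 mM HEPES solution. Blood taken via iliac or femoral arterial cannula up to 9 days into heparin/NEM tubes. Plasma analyzed by LC-MS/MS. Cl/F and Vd/F derived noncompartmentally.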
# [14] = Half life in Sprague-Dawley rat at 10 mg/kg, po administered via gavage measured under fed conditions by LC-MS/MS analysis; type: ADME, organism-based; set-up: dose 10 mg/kg, route oral; conditions: in vivo
# [15] = Clearance in Sprague-Dawley rat at 10 mg/kg, iv by LC-MS/MS analysis; type: ADME, organism-based; set-up: dose 10 mg/kg, route intravenous; conditions: in vivo
# Summary of the method: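 Male Sprague-Dawley rats dosed intravenously at 10 mg/kg (n = 6). Blood sampling extended to 7 days into heparin tubes containing NEM. Plasma assayed for parent and homodisulfide by LC-MS/MS, calibration range 1–5000 ng/ml. Noncompartmental analysis, t1/2 = 0.693/λz. Mean ± S.D.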
# Rattus norvegicus [16] = assay: Analgesic activity in Sprague-Dawley rat chronic constriction injury model assessed as change in paw withdrawal latency at 10 mg/kg/day, po measured 11 days after drug treatment cessation (reference value: -2.77 +/-0.3 s); type: functional
# [17] = Cmax in Sprague-Dawley rat liver at 10 mg/kg/day, po administered for 5 days measured per gm of tissue by LC-MS/MS analysis; type: ADME, organism-based; set-up: dose 10 mg/kg/day, route oral; summary of the method: as §4
# [18] = Volume of distribution in Sprague-Dawley rat at 1 mg/kg, iv administered as bolus injection measured under fasted conditions by LC-MS/MS analysis; type: ADME, organism-based; set-up: dose 1 mg/kg, route intravenous; conditions: in vivo; summary of the method: as §3
# [19] = Cmax in Sprague-Dawley rat at 10 mg/kg, po administered via gavage measured under fed conditions by LC-MS/MS analysis; type: ADME, organism-based; set-up: dose 10 mg/kg, route oral; conditions: in vivo
# Summary of the method: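 Nonfasted male Sprague-Dawley rats given a single 10 mg/kg oral dose in 50 mM HEPES buffered saline, pH 7.4. Plasma collected 0.25–24 h into heparin/NEM tubes and assayed by LC-MS/MS. Noncompartmental parameters derived, including Cl/F and Vd/F. Mean ± S.D., n = 6–9.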
# [20] = Phase 2 metabolic stability in monkey liver microsomes assessed as compound remaining at 10 uM measured for 1 hr by LC-MS/MS analysis in absence of cofactors; type: ADME, Macaca mulatta; conditions: rhesus monkey, read-out: Stability
# Summary of the method: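 Cofactor-free controls were run for each microsomal incubation: 0.5 mg/ml liver microsomes with 10 µM compound, omitting cofactors, so that cofactor-independent degradation could be measured. Samples were taken up to 1 h, quenched with acetonitrile containing internal standard, and the percent remaining was determined by LC-MS/MS.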
# [21] = Volume of distribution in Sprague-Dawley rat at 30 mg/kg, iv administered as bolus injection measured under fasted conditions by LC-MS/MS analysis; type: ADME, organism-based; set-up: dose 30 mg/kg, route intravenous; conditions: in vivo; summary of the method: as §3
# [22] = Elimination half life in cynomolgus monkey at 5 mg/kg, po by LC-MS/MS analysis; type: ADME, organism-based, Macaca fascicularis; set-up: dose 5 mg/kg, route oral; conditions: in vivo, read-out: beta t1/2 (converted)
# Summary of the method: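 Cynomolgus monkeys (n = 3) received a nominal 5 mg/kg dose in 50 mM HEPES, TCEP-treated to prevent disulfide formation. Dosing was either an IV bolus via cephalic or saphenous vein or oral. Arterial cannula blood was collected into NEM-containing heparinized tubes for up to 9 days and analyzed by LC-MS/MS. Noncompartmental analysis gave t1/2 = 0.693/λz and F% = dose-normalized mean AUCinf p.o./i.v. ×100.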
structure (smiles),measurement,setting,value
O=C(O)c1cccc(-c2cccc(CCS)c2C(=O)O)c1,Vd/F,[1],1.65 L/kg
same,CL,Cynomolgus monkey [2],0.367 mL/min/kg
same,clearance,[3],0.833 mL/min/kg
same,Tmax,[4],6.6 min
same,half-life,[5],3.25 h
same,Vd,[6],0.2 L/kg
same,AUC,Cynomolgus monkey [7],63622.1 ng·h/mL
same,bioavailability,[8],37.5%
same,half-life,[9],3.15 h
same,Cmax,[10],32.4 ng/g
same,AUC,Rattus norvegicus [11],605 ng·h/mL
same,half-life,[12],9.33 h
same,CL/F,Cynomolgus monkey [13],0.95 mL/min/kg
same,half-life,[14],2.75 h
same,clearance,[15],2 mL/min/kg
same,Time,Rattus norvegicus [16],-1.9 s
same,Cmax,[17],457 ng/g
same,Vd,[18],0.21 L/kg
same,Cmax,[19],16200 ng/mL
same,"remaining at 1 h, 10 µM",[20],> 90%
same,Vd,[21],1.08 L/kg
same,half-life,[22],9.57 h
